From ChEMBL document CHEMBL5108071, “Potent and Specific Activators for Mitochondrial Sirtuins Sirt3 and Sirt5” (J Med Chem, 2022)
pKd: −log10 of the molar value.

What was measured:
[1] = target: T1, NAD-dependent protein deacylase sirtuin-5, mitochondrial (Homo sapiens, UniProt Q9NXA8); assay: Binding affinity to N-terminal his-tagged human SIRT5 (34 to 302 residues) expressed in Escherichia coli assessed as dissociation constant using CPS1-succK537 peptide as substrate
Summary of the method: (§1)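 MST binding: Sirt5 labelled 2 h at room temperature in the dark with twofold molar excess FITC in PBS pH 7.4, free dye removed; 10 nM labelled protein incubated with ligand plus saturating 0.5 mM peptide or 5 mM NAD+ in PBS, 10% DMSO, 30 min on ice; read at 25 °C.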

[2] = target: T1, NAD-dependent protein deacylase sirtuin-5, mitochondrial; assay: Binding affinity to N-terminal his-tagged human SIRT5 (34 to 302 residues) expressed in Escherichia coli assessed as dissociation constant using NAD+ as substrate; summary of the method: as §1

T1 sequence (Q9NXA8 whole entry, the tested form may be a part): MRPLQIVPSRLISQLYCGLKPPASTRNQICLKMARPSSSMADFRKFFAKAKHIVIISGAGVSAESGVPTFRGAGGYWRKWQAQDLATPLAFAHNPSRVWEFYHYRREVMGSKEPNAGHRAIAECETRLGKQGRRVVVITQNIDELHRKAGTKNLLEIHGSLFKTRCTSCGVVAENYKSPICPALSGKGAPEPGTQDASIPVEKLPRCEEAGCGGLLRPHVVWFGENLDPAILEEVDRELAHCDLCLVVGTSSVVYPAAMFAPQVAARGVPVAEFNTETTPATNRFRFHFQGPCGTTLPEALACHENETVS

SMILES: CCOC(=O)C1=CN(C(=O)c2ccccc2)C=C(C(=O)OCC)C1c1ccsc1
- pKd [1]: 4.62
- pKd [2]: 4.55
